An excerpt weighted towards active compounds, which were near 2.6% of everything screened.
KCC2 mod – KCC2 cotransporter modulators, thallium flux, primary screen, cell-based, HEK293 KCC2, FluoZin-2 fluorescence, MLSMR | Solute carrier family 12 member 5 (Homo sapiens), Q9H2X9 | KCC2 cells, thallium flux FluoZin-2 fluorescence | B-score of Tl+ flux slope (higher = more flux/activation; lower = inhibition) at 10 µM | 190,000 tested, 2.2% active;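 active means thallium flux slope and its plate-corrected score both differing from the plate sample mean at a set confidence after two filtering rounds, in either direction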;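 further: slope of fluorescence scaled to starting intensity during 10 to 20 s after thallium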
Rad51 HR inh – human RAD51 strand exchange inhibitors, primary screen, biochemical, fluorescence | DNA repair protein RAD51 homolog 1 (Homo sapiens), Q06609 | hRad51 DNA strand exchange, fluorescence dequenching | inhibition, % at 10 µM | 200,000 tested, 0.085% active | AID 1385, 2008;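 active means inhibition above 40% at the single screening dose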;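 further: 0% = DMSO control wells and 100% = blanks with heterologous ssDNA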
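Material: hRad51 filaments on single-stranded DNA; Reagent: Donor/quencher-labelled 47-bp dsDNA substrate; Compound: 10 µM final, single point; Schedule: 37 °C 15-min filament assembly, 30-min compound preincubation, 15-min exchange; Technique: FRET fluorescence, excitation 485 nm, emission 520 nm; Benchmarks: control wells and blank wells on each plate.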
CHT inh – inhibitors of human choline transporter CHT; CHT-expressing cells, membrane potential dye, choline response; active compounds read low; B-score at 10 µM; 310,000 tested, 0.86% active; High affinity choline transporter 1 (Homo sapiens), Q9GZV3;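 active means B-score over 3 SD under the library average, and starting fluorescence ratio not unusually high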;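 further: choline stimulus applied at its EC90 after an EC20 pre-addition; B-score computed on integrated fluorescence ratio after choline addition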
Target sequence (Q9GZV3 whole entry, looked up): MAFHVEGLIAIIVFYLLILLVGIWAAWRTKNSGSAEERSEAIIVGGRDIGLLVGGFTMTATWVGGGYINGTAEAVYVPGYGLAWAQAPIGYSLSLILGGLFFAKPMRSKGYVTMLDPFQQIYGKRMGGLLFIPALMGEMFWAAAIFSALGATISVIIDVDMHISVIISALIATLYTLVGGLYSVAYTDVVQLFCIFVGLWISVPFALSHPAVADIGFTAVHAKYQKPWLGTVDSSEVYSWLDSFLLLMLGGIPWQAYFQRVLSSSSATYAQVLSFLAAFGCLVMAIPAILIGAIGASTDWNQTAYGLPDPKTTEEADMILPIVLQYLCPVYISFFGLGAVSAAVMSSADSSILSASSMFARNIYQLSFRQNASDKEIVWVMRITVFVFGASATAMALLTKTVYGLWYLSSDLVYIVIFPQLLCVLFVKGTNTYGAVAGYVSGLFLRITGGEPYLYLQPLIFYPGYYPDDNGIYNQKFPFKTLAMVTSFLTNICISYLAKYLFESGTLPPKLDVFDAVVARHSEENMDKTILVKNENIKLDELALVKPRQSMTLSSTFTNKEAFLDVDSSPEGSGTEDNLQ
CHT PAM – CHT positive allosteric modulators, primary screen, cell-based, membrane potential dye, choline EC20. 310,000 tested, 0.49% active. CHT-expressing cells; active compounds read high; LV-AA mutant CHT in HEK293 cells. B-score at 10 µM. AID 488977, 2010;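 active means initial fluorescence not abnormally high and integrated response B-score, plate-corrected, over 3 SD above library mean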
CHT act confirm – CHT activators, confirmation, cell-based, membrane potential dye, duplicate. shares compounds with CHT PAM. CHT-expressing cells, membrane potential dye fluorescence (FDSS); % of choline EC20–EC90 response window; HEK293 expressing CHT LV-AA mutant; choline added at its EC20. activation, % at 10 µM. 2,500 tested, 91% active. AID 504833, 2011;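 active means primary screen active, with duplicate mean activation above negative control mean plus 3 SD, cut at about 11% in these data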
HEK293 MP dye – membrane potential response in parental HEK293 cells, counter-screen for CHT activator project, cell-based, membrane potential dye. shares compounds with CHT PAM. membrane potential dye fluorescence (FDSS); measured after EC20 choline addition. AID 623908, 2012. ratio readout change at 10 µM, hits read low. 2,500 tested, 62% active;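 active means duplicate-averaged ratio beyond 3 SD from buffer wells, up or down, though filed actives are nearly all decreases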
* = called active by the depositor; i = inactive; x = no result given.

SMILES	KCC2 mod	Rad51 HR inh	CHT inh	CHT PAM	CHT act confirm	HEK293 MP dye
O=C(Cc1cccs1)Nc1cccc(-c2nc3cc4ccccc4cc3[nH]2)c1	-1.7	x	i	i	x	x
COC(=O)c1ccc(C(=O)N(C)C2CCCN(Cc3ccccc3F)C2)nc1 (stereo unspecified)	x	x	i	i	x	x
COCCSc1nc(N)c2c3c(sc2n1)CN(C)CC3	-0.37	-33	i	6.4*	41*	-51*
Cc1ccccc1C(=O)N(Cc1nc2ccccc2c(=O)[nH]1)C1CCCC1	-0.044	11	i	i	x	x
COc1ccc2nc(N(CCN(C)C)C(=O)/C=C/c3cccs3)sc2c1	-1.2	12	i	7.2*	35*	-32*
CCCCn1cnc2sc3c(c2c1=N)CCCC3	0.18	-16	i	i	53*	-41*
COCCNc1nc(SC)nc2sc3c(c12)CCN(C)C3	x	x	i	7.1*	38*	-44*
Cc1ccsc1/C=N/n1c(C2CCCCC2)n[nH]c1=S	2.2	3	i	i	x	x
c1ccc2c(c1)ccc1ncccc12	-1.8	26	i	i	x	x
COc1ccccc1OCCn1c(=O)oc2ccc(C)cc21	0.096	16	i	i	x	x
Cc1ccc2c(c1)c(-c1ccccc1)nc1nncn12	-0.11	6	i	i	38*	-32*
CC(C)CCNC(=O)COc1ccc2c(c1)C(=O)CC(C)(C)O2	x	9	i	i	x	x
N=c1c(C(=O)NC2CCCC2)cc2c(=O)n3ccccc3nc2n1C1CCCCC1	x	x	i	i	48*	-35*
Cc1c(C(=O)Nc2ccncc2)sc2nc(-c3ccccc3)cn12	0.059	3	i	i	30*	-32*
Cc1ccc(Cn2nnc3c(=O)n(CC(=O)c4ccccc4)cnc32)cc1	-3.2	4	i	i	x	x
CCN(CC)CCn1c2ccccc2c2nc3ccc([N+](=O)[O-])cc3cc21	1.3	x	i	i	x	x
CCCCCCn1c2c(c(=N)c3c1CCC3)CCC2	x	-3	i	8.2*	72*	-44*
COc1ccc(NC(=O)C(=O)NNC(=O)c2cccs2)c(OC)c1	11*	-1	i	7.2*	69*	-47*
O=C(CN1CCCCC1)N1CCc2ccccc21	x	x	i	i	x	x
Cc1ccc2nc3ccc(N4CCCC4)nn3c(=O)c2c1	x	-7	i	i	44*	-46*
Cc1cccc(C(=O)Nc2ccc(N3CCN(S(C)(=O)=O)CC3)cc2)c1	0.58	x	i	i	x	x
O=C(O)c1ccc2nc(-c3ccccc3)c(-c3ccccc3)nc2c1	-1.8	x	i	i	x	x
CCOC(=O)c1cnc2ccc(Cl)cc2c1N1CCN(C)CC1	x	-6	i	i	x	x
O=[N+]([O-])c1ccc(Cl)c(C[n+]2cccc3ccccc32)c1	x	x	i	i	54*	-46*
Cn1cnc2c(N3CCCCC3)nccc21	-0.65	1	i	8.7*	71*	-64*
SMILES	KCC2 mod	Rad51 HR inh	CHT inh	CHT PAM	CHT act confirm	HEK293 MP dye
O=C(CSc1ccc2nnc(-c3cccnc3)n2n1)NCC1CCCO1 (stereo unspecified)	0.77	-6	i	i	11*	i
COc1ccc(OC)c(C(c2nnnn2C2CCCC2)N2CCN(c3ccccc3F)CC2)c1 (stereo unspecified)	x	-6	i	i	35*	i
Cc1cc(NCCCN2CCOCC2)n2c(nc3ccccc32)c1C#N	-0.24	-7	i	6.3*	55*	-91*
Cn1cc(SCC(=O)Nc2nc3ccccc3s2)c2ccccc21	0.12	-3	i	i	x	x
N#Cc1ccsc1NC(=O)CN1CCN(S(=O)(=O)c2ccc3ccccc3c2)CC1	-1.1	-3	i	i	x	x
CC(=O)N/N=C/c1cc(C(C)(C)C)cc(/C=N/NC(C)=O)c1O	1.9	-26	i	8.4*	64*	-50*
O=C(CCc1ccccc1)NC(=S)Nc1cccc(C(=O)O)c1	x	x	i	i	x	x
CCOC(=O)CNc1c(-c2ccc(OC)cc2)nc2ccc(Cl)cn12	-0.084	0	i	i	x	x
C=CC[n+]1c(-c2ccc(Cl)cc2Cl)csc1Nc1c(C)n(C)n(-c2ccccc2)c1=O	-0.67	7	i	8.4*	5	i
Cc1cc(N2CCOCC2)c2c(N)cc(C)c(C)c2n1	0.25	-5	i	i	55*	-73*
CCOC(=O)c1c(C)[n+](-c2ccc(C)cc2)c(CC)c2cc(OC)c(OC)cc12	x	x	i	i	49*	-35*
Cc1nnc(NCc2ccncc2)c2ccccc12	1.3	3	i	7.1*	56*	-46*
Cc1nn(-c2ccccc2)c(C)c1/C=N/n1c(-c2ccc(Cl)cc2)n[nH]c1=S	2.5	-5	i	i	8	i
Cc1cc(NC(=O)CSc2ccc3nnc(-c4ccccc4)n3n2)no1	-0.82	-3	i	7.1*	48*	-32*
CC[n+]1c(C)sc2c3ccsc3ccc21	0.47	-3	i	10*	48*	-50*
O=C1C(NS(=O)(=O)c2cccs2)=C(N2CCOCC2)C(=O)c2ccccc21	0.061	x	i	7.2*	41*	-40*
CC(OC(=O)C1=Cc2ccccc2OC1)C(=O)NC1CCCC1 (stereo unspecified)	x	3	i	i	x	x
O=C(N1CCOCC1)N1CCN(S(=O)(=O)c2ccc(F)cc2)CC1	x	x	i	i	x	x
O=C(O)c1cnn(-c2nc(-c3cccc(F)c3)cs2)c1C(F)(F)F	-3.1	1	i	i	x	x
CCCCn1c2c(c(=N)c3c1CCC3)CCC2	x	-1	i	7.4*	35*	-52*
COc1c(N2CCN[C@H](C)C2)c(F)cc2c(=O)c(C(=O)O)cn(C3CC3)c12	x	x	i	6.3*	31*	-40*
Cc1ccc(C(=O)NNC(=O)c2ccco2)cc1	-0.42	14	i	i	x	x
Nc1nc(N2CCOCC2)n[nH]1	x	-6	x	x	x	x

Screens as filed in PubChem BioAssay.
